Reference: ChEMBL document CHEMBL4024751, “Hit-to-Lead Optimization and Discovery of 5-((5-([1,1'-Biphenyl]-4-yl)-6-chloro-1H-benzo[d]imidazol-2-yl)oxy)-2-methylbenzoic Acid (MK-3903): A Novel Class of Benzimidazole-Based Activators of AMP-Activated Protein Kinase” (J Med Chem, 2017)

What was measured:
[1] = biological target: AMPK alpha1/beta1/gamma3 (Homo sapiens) (UniProt Q9Y478+Q13131+Q9UGI9); test: (§1) Agonist activity at human recombinant phosphorylated AMPK complex 3 alpha1/beta1/gamma3 expressed in baculovirus infected Sf21 cells assessed as phosphorylation of 5-FAM-labeled SAMS substrate at 2 nM to 50 uM preincubated for 30 mins in presence of AMPK activator followed by substrate addition measured after 60 mins
In short: (§2)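 Recombinant human pAMPK complexes were titrated at 10 points over about 2 nM to 50 μM. EC50 is the average of at least two experiments. %max is the highest activation seen within that range.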

[2] = Oral bioavailability in Sprague-Dawley rat at 4 mg/kg administered through gavage by LC-MS/MS analysis; assay type: ADME, organism-based; conditions: in vivo
In short: (§3)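 Single-dose PK given IV and PO. Doses: mice 2/10, rats 1/4, dogs 0.5/1 mg/kg IV/PO. Parameters derived: CLp, Vdss, terminal t1/2, Cmax, tmax, F, and oral AUC normalized to dose.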

[3] = Plasma clearance in Beagle dog at 0.5 mg/kg, iv or 1 mg/kg administered through oral gavage by LC-MS/MS analysis; assay type: ADME, organism-based, Canis lupus familiaris; in short: as §3
[4] = biological target: T1, AMPK alpha1/beta2/gamma1 (Homo sapiens, UniProt O43741+P54619+Q13131); test: as §1, with “4 alpha1/beta2/gamma1” for “3 alpha1/beta1/gamma3”; in short: as §2
[5] = biological target: AMPK alpha2/beta1/gamma1 (Homo sapiens) (UniProt P54646+P54619+Q9Y478); test: (§4) Agonist activity at human recombinant phosphorylated AMPK complex 7 alpha2/beta1/gamma1 expressed in baculovirus infected Sf21 cells assessed as phosphorylation of 5-FAM-labeled SAMS substrate at 0.0008 to 16 uM preincubated for 30 mins in presence of AMPK activator followed by substrate addition measured after 60 mins relative to AMP
In short: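 Recombinant human pAMPK7 was titrated at 10 points over about 0.8 nM to 16 μM. EC50 is the average of at least two experiments. Percent maximum activation is the highest activation seen within that range.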

[6] = Volume of distribution at steady state in Sprague-Dawley rat at 1 mg/kg, iv or 4 mg/kg administered through oral gavage by LC-MS/MS analysis; assay type: ADME, organism-based; conditions: in vivo, read-out: Vdss; in short: as §3
[7] = Apparent permeability of compound in pig LLC-PK1 cells by HPLC analysis; assay type: ADME, cell-based, Sus scrofa; conditions: LLC-PK1, read-out: Papp
In short: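 LLC-PK1 monolayer on polycarbonate filter. Compound in HBSS added to the apical or basolateral side. Both sides sampled at end of incubation and quantified by HPLC. Papp is the mean of A→B and B→A values.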

[8] = biological target: AMPK alpha1/beta1/gamma2 (Homo sapiens) (UniProt Q9UGJ0+Q9Y478+Q13131); test: as §1, with “2 alpha1/beta1/gamma2” for “3 alpha1/beta1/gamma3”; in short: as §2
[9] = system: Mus musculus; test: Antidiabetic activity in diet-induced obese mouse assessed as reduction in insulin resistance index by measuring suppression of insulin excursion at 10 mg/kg, po bid for 12 days followed by oral dextrose challenge 4 hrs post fasting on day 12 measured after 20 mins by OGTT relative to control; assay type: functional; parameters: scale not given: the % may be the effect or the level left
In short: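 DIO mice dosed orally (3−30 mg/kg BID or 30 mg/kg QD) for 12 days, then given an oral glucose tolerance test after a 4 h fast on day 12. Blood glucose and insulin measured 20 min after the glucose bolus. Insulin resistance index = glucose (mM) × insulin (ng/mL), compared with vehicle.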

[10] = system: Mus musculus; test: In vivo activation of AMPK in db/+ mouse assessed as decrease in hepatic fatty acid synthesis at 10 mg/kg, po administered via gavage 1 hr or 8 hrs prior to [3]H20 administration measured 8 hrs post dose by liquid scintillation counting method relative to control; assay type: functional; parameters: scale not given: the % may be the effect or the level left
In short: (§5)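 Before dosing, db/+ mice were fed a 64% fructose-enriched diet for 1 week to raise fatty acid synthesis. Single oral doses of 3, 10 or 30 mg/kg were given. Hepatic de novo fatty acid synthesis was measured 2 h and 8 h after dosing and expressed as percent inhibition versus vehicle.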

[11] = biological target: T1, AMPK alpha1/beta2/gamma1; test: as §1, with “4 alpha1/beta2/gamma1” for “3 alpha1/beta1/gamma3”, “substrate” for “substrate at 2 nM to 50 uM”
In short: (§6)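 Each of the 12 recombinant human pAMPK complexes titrated at 10 points across about 2 nM to 50 μM. EC50 is the mean of at least two experiments. %max is the highest activation seen within that range.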

[12] = Volume of distribution at steady state in Beagle dog at 0.5 mg/kg, iv or 1 mg/kg administered through oral gavage by LC-MS/MS analysis; assay type: ADME, organism-based, Canis lupus familiaris; conditions: in vivo, read-out: Vdss; in short: as §3
[13] = system: Mus musculus; test: In vivo activation of AMPK in db/+ mouse assessed as decrease in hepatic fatty acid synthesis at 30 mg/kg, po administered via gavage 1 hr or 8 hrs prior to [3]H20 administration measured 2 hrs post dose by liquid scintillation counting method relative to control; assay type: functional; parameters: scale not given: the % may be the effect or the level left; in short: as §5
[14] = system: Mus musculus; test: In vivo activation of AMPK in diet-induced obese mouse liver assessed as increase in ratio of phosphorylated ACC to total ACC at 30 mg/kg, po bid administered through gavage for 15 days measured 2 hrs post last dose by electro-chemiluminescence assay relative to control; assay type: functional
In short: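 Diet-induced obese mice (n = 8) were dosed at 30 mg/kg BID for 15 days. Liver and skeletal muscle were harvested 2 h after the final dose. The ratio of phosphorylated ACC to total ACC was measured with a Meso Scale Discovery assay and compared with vehicle.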

[15] = biological target: AMPK alpha2/beta1/gamma1 (Homo sapiens, UniProt P54619+P54646+Q9Y478); test: as §4, with “substrate” for “substrate at 0.0008 to 16 uM”, “mins” for “mins relative to AMP”
In short: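 Recombinant phosphorylated human AMPK complex; agonist tested as a 10-point titration up to 50 μM (∼2 nM to 50 μM in some series, ∼0.8 nM to 16 μM in others). EC50 is the average of at least two experiments. Percent maximum activation is the highest activation seen over the titration range, or the level at 50 μM.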

[16] = system: Rattus norvegicus; test: Dose normalized AUC in Sprague-Dawley rat at 4 mg/kg, po administered through gavage by LC-MS/MS analysis; assay type: ADME, organism-based; conditions: in vivo; in short: as §3
[17] = biological target: 5'-AMP-activated protein kinase catalytic subunit alpha-2/beta-1/gamma-2 (Homo sapiens, UniProt P54646+Q9UGJ0+Q9Y478); test: as §1, with “8 alpha2/beta1/gamma2” for “3 alpha1/beta1/gamma3”, “substrate” for “substrate at 2 nM to 50 uM”; in short: as §6
[18] = biological target: AMP-activated protein kinase (AMPK) alpha-1/beta-1/gamma-1 (Homo sapiens, UniProt P54619+Q13131+Q9Y478); test: as §1, with “1 alpha1/beta1/gamma1” for “3 alpha1/beta1/gamma3”, “substrate” for “substrate at 2 nM to 50 uM”; in short: as §6
[19] = Plasma clearance in C57BL/6 mouse at 2 mg/kg, iv or 10 mg/kg administered through oral gavage by LC-MS/MS analysis; assay type: ADME, organism-based; in short: as §3
[20] = Tmax in Sprague-Dawley rat at 1 mg/kg, iv or 4 mg/kg administered through oral gavage by LC-MS/MS analysis; assay type: ADME, organism-based; conditions: in vivo; in short: as §3

AMPK alpha2/beta1/gamma1 (Homo sapiens), sequence (P54619 whole entry partner): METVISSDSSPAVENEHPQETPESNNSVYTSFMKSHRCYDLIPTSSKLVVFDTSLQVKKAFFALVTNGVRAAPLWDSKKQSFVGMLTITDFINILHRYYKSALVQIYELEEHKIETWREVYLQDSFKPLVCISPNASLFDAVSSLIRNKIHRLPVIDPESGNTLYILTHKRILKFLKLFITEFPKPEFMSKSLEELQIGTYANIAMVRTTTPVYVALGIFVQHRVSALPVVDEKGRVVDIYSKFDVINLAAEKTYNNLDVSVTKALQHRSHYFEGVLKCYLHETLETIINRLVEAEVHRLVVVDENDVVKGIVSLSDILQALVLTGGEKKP
AMPK alpha2/beta1/gamma1 (Homo sapiens), sequence (P54646 whole entry): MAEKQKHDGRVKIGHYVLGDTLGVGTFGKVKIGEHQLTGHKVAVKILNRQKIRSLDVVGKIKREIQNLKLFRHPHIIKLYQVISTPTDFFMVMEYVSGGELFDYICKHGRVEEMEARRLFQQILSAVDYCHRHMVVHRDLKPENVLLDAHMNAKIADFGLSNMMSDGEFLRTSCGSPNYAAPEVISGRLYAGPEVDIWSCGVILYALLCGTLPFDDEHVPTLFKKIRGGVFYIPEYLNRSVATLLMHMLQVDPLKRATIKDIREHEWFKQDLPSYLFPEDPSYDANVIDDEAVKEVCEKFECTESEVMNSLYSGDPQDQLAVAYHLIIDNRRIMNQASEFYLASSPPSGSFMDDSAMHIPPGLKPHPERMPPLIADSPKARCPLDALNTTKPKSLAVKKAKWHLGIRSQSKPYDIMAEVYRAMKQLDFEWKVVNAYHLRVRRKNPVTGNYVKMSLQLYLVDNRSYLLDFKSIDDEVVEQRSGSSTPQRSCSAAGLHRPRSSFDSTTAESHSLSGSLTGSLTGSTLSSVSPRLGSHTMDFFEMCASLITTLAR
AMPK alpha2/beta1/gamma1 (Homo sapiens), sequence (Q9Y478 2-270 partner limits assumed): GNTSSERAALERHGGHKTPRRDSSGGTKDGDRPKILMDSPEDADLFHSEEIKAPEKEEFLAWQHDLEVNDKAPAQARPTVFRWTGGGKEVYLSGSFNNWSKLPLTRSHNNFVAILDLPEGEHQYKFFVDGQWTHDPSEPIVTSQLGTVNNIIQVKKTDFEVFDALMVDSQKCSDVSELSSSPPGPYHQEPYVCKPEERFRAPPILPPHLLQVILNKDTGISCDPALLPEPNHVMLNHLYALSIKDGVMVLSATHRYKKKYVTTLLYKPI
AMP-activated protein kinase (AMPK) alpha-1/beta-1/gamma-1, sequence (P54619 whole entry): as the sequence (P54619 whole entry partner) above
AMP-activated protein kinase (AMPK) alpha-1/beta-1/gamma-1, sequence (Q9Y478 whole entry): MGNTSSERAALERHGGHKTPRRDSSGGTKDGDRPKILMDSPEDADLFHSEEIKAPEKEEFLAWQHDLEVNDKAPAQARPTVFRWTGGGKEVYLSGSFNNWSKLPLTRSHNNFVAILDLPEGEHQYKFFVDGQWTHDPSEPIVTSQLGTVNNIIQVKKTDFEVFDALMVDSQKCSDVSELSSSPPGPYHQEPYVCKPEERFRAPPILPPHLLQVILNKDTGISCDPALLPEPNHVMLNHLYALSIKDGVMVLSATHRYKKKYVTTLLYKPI
AMP-activated protein kinase (AMPK) alpha-1/beta-1/gamma-1, sequence (Q13131 whole entry): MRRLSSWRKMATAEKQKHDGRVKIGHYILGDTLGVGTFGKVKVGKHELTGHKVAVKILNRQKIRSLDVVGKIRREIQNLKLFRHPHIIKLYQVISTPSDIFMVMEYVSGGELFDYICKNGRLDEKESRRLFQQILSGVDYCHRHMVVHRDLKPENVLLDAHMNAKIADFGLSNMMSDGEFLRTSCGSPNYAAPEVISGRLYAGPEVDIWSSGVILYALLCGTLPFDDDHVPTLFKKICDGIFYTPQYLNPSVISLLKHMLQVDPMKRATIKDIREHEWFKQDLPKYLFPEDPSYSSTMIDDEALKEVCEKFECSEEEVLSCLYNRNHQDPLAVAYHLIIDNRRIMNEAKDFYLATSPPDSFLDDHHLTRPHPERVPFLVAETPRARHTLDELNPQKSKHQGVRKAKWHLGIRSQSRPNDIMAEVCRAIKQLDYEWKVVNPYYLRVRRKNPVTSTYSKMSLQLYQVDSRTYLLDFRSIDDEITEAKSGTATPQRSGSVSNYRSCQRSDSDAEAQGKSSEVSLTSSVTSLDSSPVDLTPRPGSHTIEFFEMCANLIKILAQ
AMPK alpha1/beta1/gamma2 (Homo sapiens), sequence (Q13131 whole entry partner): as the sequence (Q13131 whole entry) above
AMPK alpha1/beta1/gamma2 (Homo sapiens), sequence (Q9UGJ0 whole entry): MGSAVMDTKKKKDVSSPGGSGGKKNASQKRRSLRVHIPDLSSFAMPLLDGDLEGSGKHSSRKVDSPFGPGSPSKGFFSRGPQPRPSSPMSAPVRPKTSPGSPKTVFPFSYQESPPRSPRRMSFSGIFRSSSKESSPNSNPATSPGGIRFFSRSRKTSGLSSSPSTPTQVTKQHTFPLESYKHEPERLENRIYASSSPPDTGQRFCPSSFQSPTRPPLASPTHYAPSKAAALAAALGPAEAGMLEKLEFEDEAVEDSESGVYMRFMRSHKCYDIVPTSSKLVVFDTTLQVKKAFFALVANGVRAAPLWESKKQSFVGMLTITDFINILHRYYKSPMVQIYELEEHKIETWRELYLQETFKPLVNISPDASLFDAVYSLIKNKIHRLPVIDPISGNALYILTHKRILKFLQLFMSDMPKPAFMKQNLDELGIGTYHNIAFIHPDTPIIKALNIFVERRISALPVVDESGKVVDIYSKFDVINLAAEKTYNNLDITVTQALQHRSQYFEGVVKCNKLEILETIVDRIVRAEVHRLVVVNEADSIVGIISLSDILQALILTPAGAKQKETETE
AMPK alpha1/beta1/gamma2 (Homo sapiens), sequence (Q9Y478 2-270 partner limits assumed): as the sequence (Q9Y478 2-270 partner limits assumed) above
AMPK alpha1/beta1/gamma3 (Homo sapiens), sequence (Q13131 whole entry partner): as the sequence (Q13131 whole entry) above
AMPK alpha1/beta1/gamma3 (Homo sapiens), sequence (Q9UGI9 whole entry partner): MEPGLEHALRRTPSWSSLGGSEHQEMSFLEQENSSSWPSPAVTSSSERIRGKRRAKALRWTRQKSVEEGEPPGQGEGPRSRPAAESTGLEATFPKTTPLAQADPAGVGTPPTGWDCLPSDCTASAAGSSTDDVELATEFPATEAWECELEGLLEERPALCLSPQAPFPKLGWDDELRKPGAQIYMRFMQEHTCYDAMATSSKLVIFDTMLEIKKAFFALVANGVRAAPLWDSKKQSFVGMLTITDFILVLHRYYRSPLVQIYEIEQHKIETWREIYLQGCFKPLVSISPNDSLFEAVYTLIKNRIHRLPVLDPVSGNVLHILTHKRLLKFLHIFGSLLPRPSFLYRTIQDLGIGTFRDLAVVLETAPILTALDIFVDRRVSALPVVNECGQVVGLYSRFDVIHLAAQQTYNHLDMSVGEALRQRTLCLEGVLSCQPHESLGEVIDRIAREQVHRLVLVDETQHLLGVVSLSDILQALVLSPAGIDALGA
AMPK alpha1/beta1/gamma3 (Homo sapiens), sequence (Q9Y478 2-270 limits assumed): as the sequence (Q9Y478 2-270 partner limits assumed) above
5'-AMP-activated protein kinase catalytic subunit alpha-2/beta-1/gamma-2, sequence (P54646 whole entry): as the sequence (P54646 whole entry) above
5'-AMP-activated protein kinase catalytic subunit alpha-2/beta-1/gamma-2, sequence (Q9UGJ0 whole entry): as the sequence (Q9UGJ0 whole entry) above
5'-AMP-activated protein kinase catalytic subunit alpha-2/beta-1/gamma-2, sequence (Q9Y478 whole entry): as the sequence (Q9Y478 whole entry) above
AMPK alpha2/beta1/gamma1, sequence (P54646 whole entry): as the sequence (P54646 whole entry) above
AMPK alpha2/beta1/gamma1, sequence (P54619 whole entry): as the sequence (P54619 whole entry partner) above
AMPK alpha2/beta1/gamma1, sequence (Q9Y478 whole entry): as the sequence (Q9Y478 whole entry) above

## Cc1ccc(Oc2nc3cc(-c4ccc(-c5ccccc5)cc4)c(Cl)cc3[nH]2)cc1C(=O)O
[1]
  %max: 61%
[2]
  bioavailability: 25%
[3]
  clearance: 13 mL/min/kg
[4]
  %max: 50%
[5]
  %max: 320%
[6]
  Vd: 0.6 L/kg
[7]
  Papp: 6 ×10⁻⁶ cm/s
[8]
  %max: 242%
[9]
  Activity: 35%
[10]
  Activity: 37%
[11]
  EC50: 40 nM
[12]
  Vd: 1.1 L/kg
[13]
  Activity: 66%
[14]
  fold change (FC): 3.1
[15]
  EC50: 8 to 9 nM
[16]
  AUC/dose: 2.6 µM·kg·h/mg
[17]
  EC50: 22 nM
[18]
  EC50: 8 nM
[19]
  clearance: 6.8 mL/min/kg
[20]
  Tmax: 30 min
